Measured values as given in ChEMBL document CHEMBL1156744, “Anti-tumoral activity of imidazoquines, a new class of antimalarials derived from primaquine” (Bioorg Med Chem Lett, 2009).

Experiments:
Type in all cases: functional, cell-based
HT-29 = assay: Antitumor activity against human HT-29 cells after 48 hours hrs by SRB assay; details: HT-29, 48 h
In short: (§1)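 Seeded cells were exposed to each compound across a broad concentration range for 48 h. Growth was read by sulforhodamine B staining, compared against untreated control. Values are mean ± SEM, n = 3–6.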

Caco-2 = assay: Antitumor activity against human Caco-2 cells after 48 hours hrs by SRB assay; details: Caco-2, 48 h; in short: as §1
MCF7 = assay: Antitumor activity against human MCF7 cells after 48 hours hrs by SRB assay; details: MCF7, 48 h; in short: as §1

Compound	IC50 (HT-29)	IC50 (Caco-2)	IC50 (MCF7)
COc1cc(NC(C)CCCNC(=O)C2CCCN2C(=O)[C@@H](C)N)c2ncccc2c1 (stereo partly specified)	> 100 µM	64 µM	15 µM
FC(F)(F)c1ccc2c(Cl)ccnc2c1	> 100 µM	52.3 µM	63 µM
COc1cc(NC(C)CCCNC(=O)CN2C(=O)[C@H](C)NC23CCCCC3)c2ncccc2c1 (stereo partly specified)	> 100 µM	74.7 µM	27 µM
COc1cc(NC(C)CCCNC(C)=O)c2ncccc2c1 (stereo unspecified)	> 100 µM	46 µM	57.3 µM
COc1cc(NC(C)CCCNC(=O)CNC(=O)[C@H](C)N)c2ncccc2c1 (stereo partly specified)	92.3 µM	> 100 µM	21.3 µM
COc1cc(N)c2ncccc2c1	> 100 µM	> 100 µM	86.5 µM
O=C(O)c1cc2ccccc2nc1Cl	> 100 µM	81 µM	> 100 µM

Other lines, results leading:

IC50 (HT-29)	IC50 (Caco-2)	IC50 (MCF7)	Compound
> 100 µM	71 µM	42.3 µM	COc1cc(NC(C)CCCN2C(=O)[C@H](C)NC2(C)C)c2ncccc2c1 (stereo partly specified)
69.7 µM	48 µM	6.9 µM	COc1cc(NC(C)CCCN)c2ncccc2c1 (stereo unspecified) [PRIMAQUINE]
> 100 µM	60 µM	> 100 µM	COc1cc(NC(C)CCCN2C(=O)CN(C(C)=O)C2(C)C)c2ncccc2c1 (stereo unspecified)
46.3 µM	> 100 µM	20 µM	COc1cc(NC(C)CCCN2C(=O)CN(C(=O)[C@H](C)N)C2(C)C)c2ncccc2c1 (stereo partly specified)
> 100 µM	58 µM	38.3 µM	COc1cc(NC(C)CCCNC(=O)CN2C(=O)[C@H](C)NC2(C)C)c2ncccc2c1 (stereo partly specified)
